According to ChEMBL document CHEMBL3352237, “Synthesis and biological evaluation of novel peptide BF2 as an antibacterial agent against clinical isolates of vancomycin-resistant enterococci” (J Med Chem, 2014):

What was measured:
Format in all cases: functional
Enterococcus faecalis [1] = assay: Bactericidal activity against vancomycin-resistant Enterococcus faecalis clinical isolate 27728 after 24 hrs by two-fold serial dilution method; conditions: isolate 27728, 24 h
Enterococcus faecium [2] = assay: Bactericidal activity against vancomycin-resistant Enterococcus faecium clinical isolate 5396 after 24 hrs by two-fold serial dilution method; conditions: isolate 5396, 24 h
Enterococcus faecium [3] = assay: Bactericidal activity against vancomycin-resistant Enterococcus faecium clinical isolate 27/221 after 24 hrs by two-fold serial dilution method; conditions: isolate 27/221, 24 h
Enterococcus faecium [4] = assay: Bactericidal activity against vancomycin-resistant Enterococcus faecium clinical isolate 8/224 after 24 hrs by two-fold serial dilution method; conditions: isolate 8/224, 24 h
Enterococcus faecium [5] = assay: Bactericidal activity against vancomycin-resistant Enterococcus faecium clinical isolate 30/48 after 24 hrs by two-fold serial dilution method; conditions: isolate 30/48, 24 h
Enterococcus faecium [6] = assay: Bactericidal activity against vancomycin-resistant Enterococcus faecium clinical isolate 5484 after 24 hrs by two-fold serial dilution method; conditions: isolate 5484, 24 h
Enterococcus faecalis [7] = assay: Bactericidal activity against vancomycin-resistant Enterococcus clinical isolate assessed as log reduction at 2 times MIC after 60 to 120 mins by serial dilution method
Summary of the method: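 Time-kill assay: enterococci exposed to peptide at 2× MIC, with viable counts read as log10 CFU/mL over a 60–120 min exposure. Run on ATCC 29212 and a clinical isolate.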

Enterococcus = assay: Antibacterial activity against Enterococcus infected in Wistar albino rat assessed as reduction in cell count at 2 times MIC, iv after 1 hr relative to control; parameters: scale not given: the % may be the effect or the level left
Summary of the method: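 Female Wistar albino rats, 40−45 days old, 125−150 g, 5 groups of 3. Enterococci were grown to log phase in MH broth, centrifuged at 1000g for 15 min, and diluted in PBS to 4 × 10^6 CFU/mL. Rats were inoculated i.v. and treated i.v. 1 h later with 12.5, 25 or 37.5 mg/kg peptide, PBS vehicle, or linezolid 25 mg/kg. Tail-vein blood taken 1 h post-treatment was plated on blood agar, incubated overnight at 37 °C, and colonies counted.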

Enterococcus faecalis [8] = assay: Antibacterial activity against vancomycin-resistant Enterococcus faecalis clinical isolate 7846 after overnight incubation by two-fold serial dilution method
Enterococcus faecalis [9] = assay: Antibacterial activity against vancomycin-resistant Enterococcus faecalis clinical isolate 6093 after overnight incubation by two-fold serial dilution method
Enterococcus faecalis [10] = assay: Antibacterial activity against vancomycin-resistant Enterococcus faecalis clinical isolate 387702 after overnight incubation by two-fold serial dilution method
Enterococcus faecium [11] = assay: Antibacterial activity against vancomycin-resistant Enterococcus faecium clinical isolate 15/213 after overnight incubation by two-fold serial dilution method
Enterococcus faecium [12] = assay: Antibacterial activity against vancomycin-resistant Enterococcus faecium clinical isolate 12/266 after overnight incubation by two-fold serial dilution method
Enterococcus faecalis [13] = assay: Bactericidal activity against vancomycin-resistant Enterococcus faecalis clinical isolate 7670 after 24 hrs by two-fold serial dilution method; conditions: isolate 7670, 24 h

H-RWRLLLLKKH-OH was tested. Which MBC (Enterococcus faecalis [1]) did it give?
Its MBC is 25 µg/mL.

And the MBC (Enterococcus faecium [2])?
The MBC was 25 µg/mL.

And the MBC (Enterococcus faecium [3])?
Its MBC is 25 µg/mL.

What about the MBC (Enterococcus faecium [4]) of the same substance?
The MBC was 25 µg/mL.

What about the MBC (Enterococcus faecium [5]) of the same substance?
The MBC was 25 µg/mL.

What about the MBC (Enterococcus faecium [6]) of the same substance?
Its MBC is 25 µg/mL.

And the MBC (Enterococcus faecalis [7])?
The MBC was 25 µg/mL.

And the Activity (Enterococcus)?
The Activity was 76%.

And the MIC (Enterococcus faecalis [8])?
The MIC was 12.5 µg/mL.

What about the MIC (Enterococcus faecalis [9]) of the same substance?
Its MIC is 12.5 µg/mL.

And the MIC (Enterococcus faecalis [10])?
The MIC was 6.25 µg/mL.

And the MIC (Enterococcus faecium [11])?
The MIC was 6.25 µg/mL.

And the MIC (Enterococcus faecium [12])?
The MIC was 6.25 µg/mL.

What about the MBC (Enterococcus faecalis [13]) of the same substance?
Its MBC is 25 µg/mL.
